Measured values taken from ChEMBL document CHEMBL5107948, “Activity-based protein profiling reveals deubiquitinase and aldehyde dehydrogenase targets of a cyanopyrrolidine probe” (RSC Med Chem, 2021).
Calls of active or inactive are those of the source. The rule behind the calls is not given here.

Experiments:
[1] = molecular target: T1, Ubiquitin carboxyl-terminal hydrolase isozyme L5 (Homo sapiens) (UniProt Q9Y5K5); experiment: Inhibition of UCHL5 in human HEK293 cells using HA-Ub-VME as substrate at 0.1 to 10 uM incubated for 1 hr by immunoblotting analysis; type: cell-based; conditions: dose 0.1-10 µM
T1 sequence (whole entry): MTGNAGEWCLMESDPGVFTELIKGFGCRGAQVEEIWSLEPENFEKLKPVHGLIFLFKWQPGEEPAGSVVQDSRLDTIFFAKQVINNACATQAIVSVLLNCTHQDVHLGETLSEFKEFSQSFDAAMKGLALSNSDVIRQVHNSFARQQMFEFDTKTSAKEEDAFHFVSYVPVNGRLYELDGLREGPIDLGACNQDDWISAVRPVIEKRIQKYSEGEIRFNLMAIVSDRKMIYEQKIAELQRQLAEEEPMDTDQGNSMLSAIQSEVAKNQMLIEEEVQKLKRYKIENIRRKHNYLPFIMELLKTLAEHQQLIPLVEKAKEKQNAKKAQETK
Outline: (§1)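 Near-confluent HEK293 cells treated with compound in medium for 1 h at 37 °C, lysed in Tris/NP-40/CHAPS buffer with benzonase. Lysate (20 µg) reacted with HA-Ahx-Ahx-Ub-VME (0.5 µg) 15 min at room temperature, boiled 5 min at 95 °C in SDS loading buffer with BME, SDS-PAGE and immunoblot.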

[2] = molecular target: Ubiquitin carboxyl-terminal hydrolase isozyme L1 (Homo sapiens) (UniProt P09936); experiment: Inhibition of UCHL1 in human HEK293 cells using HA-Ub-VME as substrate at 0.1 to 10 uM incubated for 1 hr by immunoblotting analysis; type: cell-based; conditions: dose 0.1-10 µM; outline: as §1
[3] = molecular target: Ubiquitin carboxyl-terminal hydrolase isozyme L1 (Homo sapiens) (UniProt P09936); experiment: Inhibition of GST-tagged recombinant UCHL1 (unknown origin) using Ub-Lys-TAMRA as substrate at 1 uM incubated for 30 mins by fluorescence polarization assay
Outline: (§2)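 Recombinant DUB (UCHL1 or UCHL3 at 5 nM) preincubated 30 min RT with 8-point compound dilutions in Tris pH 7.5/NaCl or Tris pH 7.5 buffer with Tween-20, BSA and 5 mM BME. Ub-Lys-TAMRA (50 nM) added; fluorescence polarization (Ex 540/Em 590 nm) read at once and after 2 h RT. Triplicate; four-parameter IC50.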

[4] = Cytotoxicity against human HEK293 cells assessed as reduction in cell growth incubated for 72 hrs by live-cell time-lapse imaging; type: toxicity, cell-based
Outline: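 HEK293 cells, 1,000 per well, seeded 24 h before exposure to 7 serial dilutions, in triplicate. Confluence imaged every 2 h for 72 h by IncuCyte live-cell time-lapse imaging. EC50 from four-parameter dose-response fit; mean ± SD of 12 technical replicates.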

[5] = molecular target: T2, Ubiquitin carboxyl-terminal hydrolase isozyme L3 (Homo sapiens, UniProt P15374); experiment: Inhibition of GST-tagged recombinant UCHL3 (unknown origin) using Ub-Lys-TAMRA as substrate incubated for 30 mins by fluorescence polarization assay; outline: as §2
T2 sequence (P15374 whole entry): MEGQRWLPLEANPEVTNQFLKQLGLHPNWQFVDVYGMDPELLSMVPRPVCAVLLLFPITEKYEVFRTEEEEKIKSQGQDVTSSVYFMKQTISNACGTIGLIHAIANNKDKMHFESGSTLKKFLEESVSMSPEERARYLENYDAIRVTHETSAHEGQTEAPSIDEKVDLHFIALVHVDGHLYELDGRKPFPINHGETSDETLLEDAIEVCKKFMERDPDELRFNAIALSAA

[6] = molecular target: Ubiquitin carboxyl-terminal hydrolase isozyme L1 (Homo sapiens) (UniProt P09936); experiment: Binding affinity to GST-tagged recombinant UCHL1 (unknown origin) assessed as covalent adduct formation at 13 uM incubated for 1 hr by LC-ESI-MS analysis
[7] = molecular target: T3, Ubiquitin carboxyl-terminal hydrolase isozyme L1 (Homo sapiens, UniProt P09936); experiment: Inhibition of FLAG-tagged UCHL1 (unknown origin) expressed in CAL-51 cells using HA-Ub-VME as substrate incubated for 30 mins by HTRF assay; type: cell-based
T3 sequence (P09936 whole entry): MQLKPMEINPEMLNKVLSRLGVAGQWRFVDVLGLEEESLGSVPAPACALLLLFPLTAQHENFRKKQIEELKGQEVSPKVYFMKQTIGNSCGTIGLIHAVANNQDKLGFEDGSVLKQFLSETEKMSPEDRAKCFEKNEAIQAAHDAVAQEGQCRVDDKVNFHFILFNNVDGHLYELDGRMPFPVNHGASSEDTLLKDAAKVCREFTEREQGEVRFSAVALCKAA
Outline: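 Cal51 cells stably expressing FLAG-UCHL1, plated overnight, exposed to compound 1 h at 37 °C. Washed, lysed 30 min on ice in Tris/NaCl/NP-40/CHAPS/MgCl2/BME buffer. Lysate mixed with HA-Ub-VME (100 nM) 30 min RT; anti-FLAG cryptate and anti-HA-XL added, overnight at 4 °C. HTRF Delta F read; IC50 by four-parameter fit, two biological triplicates.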

[8] = molecular target: T4, Ubiquitin carboxyl-terminal hydrolase BAP1 (Homo sapiens) (UniProt Q92560); experiment: Inhibition of BAP1 in human HEK293 cells using HA-Ub-VME as substrate at 0.1 to 10 uM incubated for 1 hr by immunoblotting analysis; type: cell-based; conditions: dose 0.1-10 µM; outline: as §1
T4 sequence (whole entry): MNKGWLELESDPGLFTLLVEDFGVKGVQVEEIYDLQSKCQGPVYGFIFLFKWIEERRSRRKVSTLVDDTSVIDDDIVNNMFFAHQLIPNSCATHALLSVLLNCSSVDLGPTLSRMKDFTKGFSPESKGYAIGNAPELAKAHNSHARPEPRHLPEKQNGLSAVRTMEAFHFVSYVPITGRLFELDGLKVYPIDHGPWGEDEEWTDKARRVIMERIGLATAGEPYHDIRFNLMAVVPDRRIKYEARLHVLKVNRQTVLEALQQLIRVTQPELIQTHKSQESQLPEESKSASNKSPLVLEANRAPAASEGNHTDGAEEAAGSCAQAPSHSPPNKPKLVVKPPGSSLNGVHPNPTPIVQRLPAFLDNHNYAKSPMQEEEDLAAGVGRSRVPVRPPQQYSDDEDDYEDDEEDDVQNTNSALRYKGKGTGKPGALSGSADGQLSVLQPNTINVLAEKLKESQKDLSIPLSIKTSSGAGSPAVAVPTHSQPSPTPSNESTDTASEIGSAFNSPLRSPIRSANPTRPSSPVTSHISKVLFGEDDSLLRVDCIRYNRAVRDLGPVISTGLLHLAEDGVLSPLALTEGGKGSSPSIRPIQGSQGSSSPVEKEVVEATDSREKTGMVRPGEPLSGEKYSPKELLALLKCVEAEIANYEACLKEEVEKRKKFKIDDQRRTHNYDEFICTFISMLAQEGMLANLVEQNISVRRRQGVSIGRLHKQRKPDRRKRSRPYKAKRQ

[9] = molecular target: T5, Ubiquitin carboxyl-terminal hydrolase isozyme L3 (Homo sapiens) (UniProt P15374); experiment: Inhibition of UCHL3 in human HEK293 cells using HA-Ub-VME as substrate at 0.1 to 10 uM incubated for 1 hr by immunoblotting analysis; type: cell-based; conditions: dose 0.1-10 µM; outline: as §1
T5 sequence (whole entry): T2 sequence (P15374 whole entry)

inhibition [1] | inhibition [2] | inhibition [3] | IC50 [5] [nM] | Activity [6] | IC50 [7] [nM] | inhibition [8] | inhibition [9] | Structure (SMILES) | EC50 at 72 h [4] [nM]
Active | Active | Active | > 10000 | Active | 550 | Active | Active | N#CN1CC[C@H](C(=O)Nc2ncc(-c3ccccc3)s2)C1 | 730
Active | Active | Active | > 10000 | Active | 830 | Active | Active | C#Cc1ccc(-c2cnc(NC(=O)[C@H]3CCN(C#N)C3)s2)cc1 | 350
